In general, IC50 refers to the midpoint of a concentration-inhibition curve. By Km is commonly meant the substrate concentration at which the rate is half of its maximum. For orientation: kcat means the maximal rate divided by the concentration of active sites.

The values that follow come from ChEMBL document CHEMBL3525906, “A comprehensive assessment of repaglinide metabolic pathways: impact of choice of in vitro system and relative enzyme contribution to in vitro clearance” (Drug Metab Dispos, 2012).

The species entered for series [1] is Homo sapiens. Briefly: Unbound intrinsic clearance in human hepatic S9 fraction assessed as ketoconazole-mediated inhibition of 3'-hydroxy repaglinide intrinsic clearance at 0.5 to 150 uM by LC-MS/MS method.
Series [2] can be described thus: Retention time of the compound by LC-MS/MS method. Type of series: physicochemical.
The nature of series [3]: Ratio of human recombinant CYP2C8-mediated unbound intrinsic clearance to human recombinant CYP3A4-mediated unbound intrinsic clearance. Type of series: ADME. The conditions noted are these: recombinant enzyme.
Series [4] can be described thus: Ratio of human recombinant CYP2C8-mediated unbound intrinsic clearance to human recombinant CYP3A5-mediated unbound intrinsic clearance. The series is classed as ADME. The settings on record: recombinant enzyme.
Series [5] deals with Cytochrome P450 3A5 (Homo sapiens, UniProt P20815). The experiment in a line: Drug metabolism assessed as human recombinant CYP3A5-mediated metabolite formation at 0.5 to 150 uM by LC-MS/MS method. Type of series: ADME. The settings on record: recombinant enzyme. In outline:
(§1)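 Recombinant P450 (CYP2C8 50, CYP3A4 30, CYP3A5 100; units not given) incubated 10 min at 37°C with repaglinide (8 concentrations, 0.5–150 μM) in 0.1 M phosphate pH 7.4, 10 mM MgCl2, NADPH-regenerating system (1 mM NADP+, isocitrate/isocitrate dehydrogenase). Quenched with ice-cold methanol plus indomethacin internal standard. M1, M2, M4 quantified by LC-MS/MS against authentic standards. Michaelis-Menten fit; mean ± SD, n=3.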

The target in series [6] is T1, Cytochrome P450 2C8 (Homo sapiens, UniProt P10632).
T1 sequence (P10632 whole entry): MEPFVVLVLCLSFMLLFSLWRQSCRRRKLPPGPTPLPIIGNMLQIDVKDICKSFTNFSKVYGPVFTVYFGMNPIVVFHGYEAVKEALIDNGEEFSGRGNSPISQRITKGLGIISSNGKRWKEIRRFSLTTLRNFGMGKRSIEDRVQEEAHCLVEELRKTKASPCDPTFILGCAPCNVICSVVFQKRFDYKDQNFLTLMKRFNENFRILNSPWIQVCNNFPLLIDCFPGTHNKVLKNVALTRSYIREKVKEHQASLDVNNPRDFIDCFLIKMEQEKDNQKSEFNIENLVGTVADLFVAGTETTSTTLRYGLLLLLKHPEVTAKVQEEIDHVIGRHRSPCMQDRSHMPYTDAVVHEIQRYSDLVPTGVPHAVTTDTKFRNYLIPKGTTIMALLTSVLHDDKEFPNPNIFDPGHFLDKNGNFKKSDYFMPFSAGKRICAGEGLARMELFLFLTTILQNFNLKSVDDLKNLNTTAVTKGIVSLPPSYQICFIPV
The experiment in a line: Drug metabolism assessed as human recombinant CYP2C8-mediated metabolite formation at 0.5 to 150 uM by LC-MS/MS method. Type of series: ADME. The settings on record: recombinant enzyme. In outline:
as §1

A short description of series [7]: Unbound intrinsic clearance in human hepatic S9 fraction assessed as 10 uM disulfiram-mediated inhibition of 2-despiperidyl-2-(5-carboxypentylamine) repaglinide formation at 0.5 to 150 uM by LC-MS/MS method. Type of series: tissue-based, Liver. The settings on record: s9, 150 µM.
Series [8] has as its target Cytochrome P450 3A4 (Homo sapiens, UniProt P08684). The experiment in a line: Drug metabolism assessed as human recombinant CYP3A4-mediated metabolite formation at 0.5 to 150 uM by LC-MS/MS method. The series is classed as ADME. The conditions noted are these: recombinant enzyme. In outline: as §1
Series [9] is described as follows: Unbound intrinsic clearance in human hepatic S9 fraction assessed as IC50 for disulfiram-mediated inhibition of 2-despiperidyl-2-(5-carboxypentylamine) repaglinide formation at 10, 25 and 50 uM by LC-MS/MS method.
The species named for series [10] is Homo sapiens. Briefly: Unbound intrinsic clearance in human hepatic S9 fraction assessed as gemfibrozil glucuronide-mediated inhibition of 2-despiperidyl-2-amino repaglinide intrinsic clearance at 0.5 to 150 uM by LC-MS/MS method.
The nature of series [11]: Ratio of human recombinant CYP3A4-mediated unbound intrinsic clearance to human recombinant CYP3A5-mediated unbound intrinsic clearance. The series is classed as ADME. The settings on record: recombinant enzyme.
Series [12] can be described thus: Ratio of human recombinant CYP3A4-mediated unbound intrinsic clearance to human recombinant CYP2C8-mediated unbound intrinsic clearance. The series is classed as ADME. The settings on record: recombinant enzyme.
Substrate in series [13]: CCOc1cc(CC(=O)N[C@@H](CC(C)C)c2ccccc2N2CCCCC2)ccc1C(=O)O
The experiment in a line: Activity of human recombinant CYP3A5 expressed in insect cells assessed as enzyme-mediated 2-despiperidyl-2-amino repaglinide formation by LC-MS/MS method. Type of series: ADME. In outline: as §1

Substrate in series [14]: CCOc1cc(CC(=O)N[C@@H](CC(C)C)c2ccccc2N2CCCCC2)ccc1C(=O)O
Briefly: Activity of human recombinant CYP3A5 expressed in insect cells assessed as enzyme-mediated 2-despiperidyl-2-amino repaglinide formation per picomole of protein at 0.5 to 150 uM by LC-MS/MS method. Type of series: ADME. In outline: as §1

Substrate in series [15]: CCOc1cc(CC(=O)N[C@@H](CC(C)C)c2ccccc2N2CCCCC2)ccc1C(=O)O
The experiment in a line: Activity of human recombinant CYP3A5 expressed in insect cells assessed as enzyme-mediated 3'-hydroxy repaglinide formation per picomole of protein at 0.5 to 150 uM by LC-MS/MS method. Type of series: ADME. In outline:
as §1

Substrate in series [16]: CCOc1cc(CC(=O)N[C@@H](CC(C)C)c2ccccc2N2CCCCC2)ccc1C(=O)O
The experiment in a line: Activity of human recombinant CYP2C8 expressed in insect cells assessed as enzyme-mediated 3'-hydroxy repaglinide formation per picomole of protein at 0.5 to 150 uM by LC-MS/MS method. Type of series: ADME. In outline:
as §1

Substrate in series [17]: CCOc1cc(CC(=O)N[C@@H](CC(C)C)c2ccccc2N2CCCCC2)ccc1C(=O)O
The experiment in a line: Activity of human recombinant CYP2C8 expressed in insect cells assessed as enzyme-mediated 2-despiperidyl-2-amino repaglinide formation by LC-MS/MS method. Type of series: ADME. In outline: as §1

Substrate in series [18]: CCOc1cc(CC(=O)N[C@@H](CC(C)C)c2ccccc2N2CCCCC2)ccc1C(=O)O
The experiment in a line: Activity of human recombinant CYP2C8 expressed in insect cells assessed as enzyme-mediated 3'-hydroxy repaglinide formation by LC-MS/MS method. Type of series: ADME. In outline:
as §1

Substrate in series [19]: CCOc1cc(CC(=O)N[C@@H](CC(C)C)c2ccccc2N2CCCCC2)ccc1C(=O)O
The experiment in a line: Activity of human recombinant CYP2C8 expressed in insect cells assessed as enzyme-mediated 2-despiperidyl-2-amino repaglinide formation per picomole of protein at 0.5 to 150 uM by LC-MS/MS method. Type of series: ADME. In outline: as §1

Sequence of Cytochrome P450 3A4 (P08684 whole entry): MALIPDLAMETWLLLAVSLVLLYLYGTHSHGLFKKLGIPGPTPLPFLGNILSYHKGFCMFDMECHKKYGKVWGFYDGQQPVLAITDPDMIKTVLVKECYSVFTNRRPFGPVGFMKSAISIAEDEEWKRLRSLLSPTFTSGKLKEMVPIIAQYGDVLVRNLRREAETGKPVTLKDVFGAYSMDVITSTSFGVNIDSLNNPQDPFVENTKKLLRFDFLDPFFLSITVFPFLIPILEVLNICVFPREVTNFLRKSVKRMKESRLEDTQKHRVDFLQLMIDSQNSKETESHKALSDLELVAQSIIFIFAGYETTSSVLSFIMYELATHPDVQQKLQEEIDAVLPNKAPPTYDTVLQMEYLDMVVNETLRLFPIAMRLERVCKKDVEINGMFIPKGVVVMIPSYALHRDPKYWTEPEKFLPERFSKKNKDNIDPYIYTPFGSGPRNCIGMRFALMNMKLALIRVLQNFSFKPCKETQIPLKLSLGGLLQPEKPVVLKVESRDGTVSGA

In the case of `CCOc1cc(CC(=O)N[C@@H](CC(C)C)c2ccccc2N2CCCC(O)C2)ccc1C(=O)O` (stereo partly drawn), the “inhibition (INH)” value in [1] is recorded as less than 30%. The molecule further returned a Retention_time in series [2] of 2.9 min. Further, the Ratio in series [3] worked out at 35; in series [4], 360.
For `CCOc1cc(CC(=O)N[C@@H](CC(C)C)c2ccccc2NCCCCC(=O)O)ccc1C(=O)O`, the Drug metabolism in series [5], in series [6] and in series [8] was less than 1 nM throughout. In series [2], this molecule returned a Retention_time of 2.8 min. In series [7], the “inhibition (INH)” value is recorded as 89%. Also, the IC50 in [9] is 1200 nM.
For the molecule `CCOc1cc(CC(=O)N[C@@H](CC(C)C)c2ccccc2N2CCCCC2)ccc1C(=O)O[C@@H]1O[C@H](C(=O)O)[C@@H](O)[C@H](O)[C@H]1O`, the Retention_time in series [2] amounted to 3.4 min.
As for `CCOc1cc(CC(=O)N[C@@H](CC(C)C)c2ccccc2N)ccc1C(=O)O`, the Retention_time in [2] is on record as 2.7 min. The “inhibition (INH)” value in series [10] is reported as less than 30%. The Ratio is 85 in series [11] and 32 in [12].
As for `COc1ccc2c(c1)c(CC(=O)O)c(C)n2C(=O)c1ccc(Cl)cc1` [INDOMETHACIN], the Retention_time in [2] was 3 min.

B1: Cytochrome P450 3A5 (Homo sapiens) (protein)
chain: MDLIPNLAVETWLLLAVSLVLLYLYGTRTHGLFKRLGIPGPTPLPLLGNVLSYRQGLWKFDTECYKKYGKMWGTYEGQLPVLAITDPDVIRTVLVKECYSVFTNRRSLGPVGFMKSAISLAEDEEWKRIRSLLSPTFTSGKLKEMFPIIAQYGDVLVRNLRREAEKGKPVTLKDIFGAYSMDVITGTSFGVNIDSLNNPQDPFVESTKKFLKFGFLDPLFLSIILFPFLTPVFEALNVSLFPKDTINFLSKSVNRMKKSRLNDKQKHRLDFLQLMIDSQNSKETESHKALSDLELAAQSIIFIFAGYETTSSVLSFTLYELATHPDVQQKLQKEIDAVLPNKAPPTYDAVVQMEYLDMVVNETLRLFPVAIRLERTCKKDVEINGVFIPKGSMVVIPTYALHHDPKYWTEPEEFRPERFSKKKDSIDPYIYTPFGTGPRNCIGMRFALMNMKLALIRVLQNFSFKPCKETQIPLKLDTQGLLQPEKPIVLKVDSRDGTLSGE
Take B1: the Km in series [13] came to 66 µM. Also, the figures for the kcat in [14] and in series [15] were 0.00133 s⁻¹ and 0.000833 s⁻¹, respectively.

B2: Cytochrome P450 2C8 (Homo sapiens) (protein)
chain: T1 sequence (P10632 whole entry)
Take B2: the kcat in [16] came out at 0.00583 s⁻¹; in series [19] it was 0.00133 s⁻¹. Besides, the Km in series [17] was found to be 25 µM; in series [18], 5.7 µM.
